According to BindingDB's records for doi:10.1021/acs.jmedchem.9b02004 (University of Illinois At Chicago, 2020):

Molecular target: T1, Acid ceramidase (Homo sapiens, UniProt Q13510)
T1 sequence (Q13510 whole entry): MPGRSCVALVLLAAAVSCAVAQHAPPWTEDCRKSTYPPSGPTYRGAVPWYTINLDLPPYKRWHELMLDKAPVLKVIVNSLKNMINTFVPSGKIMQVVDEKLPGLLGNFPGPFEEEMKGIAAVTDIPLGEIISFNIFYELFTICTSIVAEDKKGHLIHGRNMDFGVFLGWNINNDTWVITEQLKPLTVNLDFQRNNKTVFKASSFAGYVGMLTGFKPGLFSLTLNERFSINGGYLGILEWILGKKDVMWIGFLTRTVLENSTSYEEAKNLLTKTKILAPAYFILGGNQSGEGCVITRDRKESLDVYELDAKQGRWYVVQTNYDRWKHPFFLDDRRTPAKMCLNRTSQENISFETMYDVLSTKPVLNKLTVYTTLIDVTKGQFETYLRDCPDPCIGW
Test: Time-dependent inhibition of human acid ceramidase expressed in HEK293 cells using Rbm14-12 as substrate by fluorescence assay
Procedure, shortened: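 hAC-enriched lysates with fluorogenic substrate Rbm 14-12; vehicle 1% DMSO; time-dependent inhibition analysed for ki/KI and ki; two independent experiments, each in two technical replicates.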

kinact: 0.0025 s⁻¹
Compound: CC(C)CNC(=O)n1c(=O)oc2cc(C3CCN(C)CC3)ccc21
